APJ ag – agonists of human apelin receptor APJ, primary screen, CHO-K1 cells, PathHunter beta-arrestin, luminescence | activation, % at 20 µM | 0% DMSO wells, 100% apelin | 0.11% of 330,000 active | P35414;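 active means activation more than six SD over the plate average, tested at 20 µM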
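Test system – PathHunter CHO-K1 APJ (AGTRL-1) beta-arrestin reporter cells · Input – 1000 cells/well · Compound – single test compound dose, 20 µM final, 1% DMSO · Times – compound stimulation 90 min at 25 °C, detection 60 min · Technique – beta-gal luminescence · Read-out basis – APJ–arrestin association signal · Control set – negative DMSO alone, positive Apelin-13 at 10 nM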
CCR6 antagonist – CCR6 receptor antagonists, primary screen, cell-based, CHO-K1, luminescence, beta-arrestin, uHTS. C-C chemokine receptor type 6 (Homo sapiens), P51684. CHO-K1 CCR6 PathHunter beta-arrestin, CCL20-stimulated. inhibition, % at 20 µM. 0.49% of 340,000 active;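 active means compounds whose inhibition of the agonist-driven luminescence signal at 20 µM reaches about 50%, limit read from the data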;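 further: cells stimulated with CCL20 at 14 nM final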
APJ antagonist – antagonists of human apelin receptor APJ, primary screen, CHO-K1 cells, beta-arrestin complementation, luminescence. inhibition, % at 20 µM. AID 2521, 2010. P35414. 0.32% of 330,000 active;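 active means inhibition above about 40% at 20 µM, limit read from the data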;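 further: cells challenged with 10 nM apelin-13 agonist together with compound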
CXCR6 inh – CXCR6 receptor inhibitors, primary screen, cell-based, beta-arrestin, luminescence, CHO-K1 PathHunter, 1536-well; C-X-C chemokine receptor type 6 (Homo sapiens), O00574; inhibition, % at 20 µM; 0.36% of 360,000 active; AID 602244, 2012; in the data active means inhibition above about 34%, passing the limit was not always enough;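 further: antagonist mode with CXCL16 agonist at 10 nM final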
EBI2 block – EBI2 receptor antagonists, beta-arrestin recruitment, primary screen, cell-based, luminescence, 7a,25-OHC stimulation, uHTS | 7a,25-OHC stimulated | inhibition, % at 5 µM | 0.81% of 360,000 active; in the data active means inhibition above about 38%;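 further: enzyme fragment complementation signal reports receptor beta-arrestin coupling in cells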
Target sequence (P32249 whole entry, looked up, the tested form may be a part): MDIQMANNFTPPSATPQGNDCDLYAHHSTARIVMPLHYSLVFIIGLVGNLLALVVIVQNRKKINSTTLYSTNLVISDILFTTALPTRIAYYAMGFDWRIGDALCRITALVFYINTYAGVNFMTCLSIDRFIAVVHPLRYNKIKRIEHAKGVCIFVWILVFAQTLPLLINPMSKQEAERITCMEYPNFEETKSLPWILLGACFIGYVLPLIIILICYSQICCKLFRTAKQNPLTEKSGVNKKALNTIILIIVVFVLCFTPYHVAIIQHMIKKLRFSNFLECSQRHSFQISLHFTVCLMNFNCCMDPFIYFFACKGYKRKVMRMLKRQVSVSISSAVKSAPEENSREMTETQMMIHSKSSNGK
Large screens that a line does not name were inactive. Rows were chosen to be rich in hits. Some 1.5% of all compounds tested hit in one or more screens of this group.

COc1ccc(C(=O)Nc2nc(-c3ccc([N+](=O)[O-])cc3)c(-c3ccc(OC)cc3)s2)cc1	CCR6 antagonist 60.5
CCN1C(=O)/C(=C/C=C2\N(CC)c3cc(S(=O)(=O)N(C)C)ccc3N2c2ccccc2)SC1=S	CCR6 antagonist 67, CXCR6 inh 52
CC(=O)/C=C1/C(=O)Nc2ccccc21	CCR6 antagonist 76, APJ antagonist 92
CCCN(C(=O)c1cc(S(=O)(=O)N(C)c2ccccc2OC)ccc1C)C1CCS(=O)(=O)C1 (stereo not given)	none (no result: APJ ag, APJ antagonist)
O=C(Sc1cccc2cccnc12)c1ccc(F)cc1	APJ antagonist 44 (no result: CCR6 antagonist, CXCR6 inh, EBI2 block)
Oc1ccc(/C=N/NC(=S)NC2CC3CCC2C3)cc1 (stereo not given)	EBI2 block 49
O=C(COC(=O)/C=C/c1cccs1)NC(=O)Cc1ccccc1	none
O=C1CCCC2=C1C1(CCCC1)N=C(Nc1nc3ccccc3o1)N2	none (no result: APJ ag, CCR6 antagonist, APJ antagonist)
COc1ccc(Nc2cc(C)nc3ccccc23)cc1	none
Cc1ccc(NC(=O)CC(=O)Nc2ccc(C)cc2C)c(C)c1	none
O=C(CCn1cnc2ccccc2c1=O)Nc1nc(-c2ccc(Br)cc2)cs1	APJ ag 23
COc1ccc(-n2nc3c(N4CCC(C(=O)NCCc5ccccc5C)CC4)nnc(C)c3c2C)cc1	none
NC(N)=N/N=C/c1cccc([N+](=O)[O-])c1O	none
Cc1ccc(OCC(=O)NCCC2=CCCCC2)cc1	none
CCc1ccc(S(=O)(=O)/N=C2/C=C(Sc3ncn[nH]3)C(=O)c3ccccc32)cc1	CXCR6 inh 54 (no result: APJ ag, CCR6 antagonist, APJ antagonist)
Cc1ccsc1C1Nc2ccc3ncccc3c2C2=C1C(=O)CCC2 (stereo not given)	EBI2 block 70
COc1ccc2nc(C(c3ccc(C)cc3)n3c(-c4ccccc4Br)nc4ccccc43)[nH]c2c1 (stereo not given)	none (no result: APJ ag, CCR6 antagonist, APJ antagonist)
CCc1n[nH]c(=S)n1/N=C/c1cc(OC)cc([N+](=O)[O-])c1O	CCR6 antagonist 62.4, APJ antagonist 41.5
Cc1ccc(CNC(=O)C2CCN(S(=O)(=O)N3CCCCC3)CC2)cc1	none
COc1ccc(C(=O)NC(=S)Nc2ccc(N3CCN(C(C)=O)CC3)cc2)cc1[N+](=O)[O-]	none
Cn1c(=O)c([N+](=O)[O-])c(Cl)c2ccccc21	CCR6 antagonist 101, CXCR6 inh 88 (no result: APJ ag, APJ antagonist)
CS(=O)(=O)c1ccc(S(=O)CC(=O)OCc2ccccc2)c([N+](=O)[O-])c1 (stereo not given)	CXCR6 inh 51.5, EBI2 block 41.5 (no result: APJ ag, CCR6 antagonist, APJ antagonist)
Cc1ccc(C(=O)CNc2ccc(C)cc2C)cc1	CCR6 antagonist 79
Cc1cccc(-n2nc([N+](=O)[O-])c(=NC3CCN(Cc4ccccc4)CC3)n2O)c1	APJ ag 16
Cc1cc(C)c(S(=O)(=O)N2CCN(C(=O)c3c(C)nn(-c4ccccc4)c3Cl)CC2)c(C)c1	none (no result: APJ ag, APJ antagonist)
CCC(=O)N1CCN(c2c(Cl)cccc2[N+](=O)[O-])CC1	none
Cc1ccc(C(=O)COC(=O)CCC(=O)Nc2cc(Cl)ccc2Cl)cc1[N+](=O)[O-]	CCR6 antagonist 62.3
Cc1ccc(N(C(=O)c2snc(C(N)=O)c2N)C(CC(C)C)C(=O)NC2CCCC2)cc1 (stereo not given)	none
O=C(OCC(=O)c1ccc(S(=O)(=O)N2CCCC2)cc1)C1=COCCO1	CCR6 antagonist 53.2
CCOC(=O)N1CCC(n2c(=S)[nH]c3cc(OCC)c(OCC)cc3c2=O)CC1	EBI2 block 60
Cc1ccccc1NC(=S)NC(=O)c1cc(-c2ccccc2)nc2ccccc12	CCR6 antagonist 56
CCc1nc(Nc2ccc(OC)cc2OC)c2oc3ccccc3c2n1	none
CCN1/C(=C\C=C2\C(=O)N(C)C(=S)N2C)Sc2ccccc21	APJ ag 19
O=C(Nc1cc(Cl)cc2c1-c1ccc(Cl)cc1C2O)C(Cl)Cl (stereo not given)	EBI2 block 44.1 (no result: APJ ag, APJ antagonist)
Clc1ccc(-c2ccccc2)cn1	none
O=C1C(Cl)=C(Nc2ccccc2)C(=O)c2ccccc21	CCR6 antagonist 53.1 (no result: APJ ag, APJ antagonist)
CC(C)N(CCNC(=O)C1CCCN(c2ncnc3c2nc2n3CCCCC2)C1)Cc1ccccc1 (stereo not given)	none
O=C1/C(=C\c2ccccc2)CN(C(=O)CCN2CCCCC2)C/C1=C/c1ccccc1	CCR6 antagonist 81.9, CXCR6 inh 66.4, EBI2 block 52.3 (no result: APJ ag, APJ antagonist)
COc1cc(C(=O)Nc2c(C)cc(C)cc2C)c([N+](=O)[O-])cc1OC	none
Cc1cc(NCCCn2ccnc2)n2ncc(-c3ccc(Cl)cc3)c2n1	EBI2 block 45
Cn1nnnc1N=N/C(=N/Nc1ccccc1)c1ccccc1	CCR6 antagonist 86.9, CXCR6 inh 44.4

Screening results as filed in PubChem.
